Here are results for 6 molecules from ChEMBL document CHEMBL2375304, “Synthesis and anticancer activity of novel 2-pyridyl hexahyrocyclooctathieno[2,3-d]pyrimidine derivatives” (2013).

For orientation: GI50 means the concentration at which growth is held to half of that of the control.

What all share (format): functional
The test system of test [1] is UACC-257. Nature of the test: Growth inhibition of human UACC257 cells after 48 hrs by Sulforhodamine B assay. The note with it: UACC-257, 48 h. The method, boiled down:
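Five-concentration stage in the […]-cell-line panel, using 10-fold or ½-log serial dilutions made from a DMSO stock (400-fold). Cells were preincubated 24 h at 37 °C, then drug-exposed 48 h. A time-zero plate was fixed with TCA at dosing, adherent cells were fixed with cold TCA (10% final), and protein was stained with SRB, absorbance 515 nm. GI50 was where [(Ti−Tz)/(C−Tz)]×100 = 50, from the percent growth vs log concentration plot, expressed as log10 GI50.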
(In general: Sulforhodamine B stains cellular protein and so reports cell mass.)

In test [2] the test system is PC-3. Nature of the test: Growth inhibition of human PC3 cells after 48 hrs by Sulforhodamine B assay. The note with it: PC-3, 48 h. The method, boiled down: (§1)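 Cells were preincubated 24 h at 37 °C, 5% CO2, and a time-zero plate was TCA-fixed. Five concentrations were made by serial dilution from a DMSO stock (400-fold the top concentration) and incubated 48 h. Adherent cells were fixed with 10% final TCA and suspension cells with 16%. Plates were stained with 0.4% SRB and read at 515 nm. GI50 is the concentration giving 50% reduction in net protein increase versus control.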

For test [3], the system named is SK-MEL-28. Nature of the test: Growth inhibition of human SK-MEL-28 cells after 48 hrs by Sulforhodamine B assay. The note with it: SK-MEL-28, 48 h. In outline:
as §1

The subject of test [4] is NCI-H226. Nature of the test: Growth inhibition of human NCI-H226 cells after 48 hrs by Sulforhodamine B assay. The following applies: NCI-H226, 48 h. The method, boiled down:
as §1

The subject of test [5] is MDA-MB-435. Description: Growth inhibition of human MDA-MB-435 cells after 48 hrs by Sulforhodamine B assay. The following applies: MDA-MB-435, 48 h. The method, boiled down: (§2)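 Five-concentration SRB assay using 10-fold or ½-log serial dilutions from a DMSO stock. Exposure is 48 h at 37 °C in 5% CO2 after 24 h preincubation. TCA fixation is followed by SRB staining and a reading at 515 nm. Percentage growth is computed from time-zero, control and treated absorbances. GI50 is the concentration where [(Ti−Tz)/(C−Tz)]×100 = 50, read from the plot against log concentration.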

In test [6] the test system is RXF 393. Nature of the test: Growth inhibition of human RXF393 cells after 48 hrs by Sulforhodamine B assay. The following applies: RXF 393, 48 h. The method, boiled down:
as §1

The subject of test [7] is KM12. Description: Growth inhibition of human KM12 cells after 48 hrs by Sulforhodamine B assay. The note with it: KM12, 48 h. In outline: as §2
Test [8] deals with NCI-H522. Nature of the test: Growth inhibition of human NCI-H522 cells after 48 hrs by Sulforhodamine B assay. The following applies: NCI-H522, 48 h. In outline: as §1
In test [9] the test system is Hs-578T. Description: Growth inhibition of human Hs578T cells after 48 hrs by Sulforhodamine B assay. In outline: as §2
Test [10] has as its system CCRF-CEM. Description: Growth inhibition of human CCRF-CEM cells after 48 hrs by Sulforhodamine B assay. The method, boiled down:
as §2

Test [11] concerns M14. Nature of the test: Growth inhibition of human M14 cells after 48 hrs by Sulforhodamine B assay. The note with it: M14, 48 h. In outline:
as §2

In test [12] the test system is SK-MEL-2. Description: Growth inhibition of human SK-MEL-2 cells after 48 hrs by Sulforhodamine B assay. The note with it: SK-MEL-2, 48 h. In outline:
as §1

As for `COc1ccc(N2CCN(c3nc(-c4ccccn4)nc4sc5c(c34)CCCCCC5)CC2)cc1`, the GI50 in [1] was 7.24 µM; in test [2], 3.31 µM; in test [3] it was above 100 µM; in [4], 6.46 µM; in [5], 5.5 µM; in [6] it was above 100 µM. In addition, the GI50 in [7] was 5.13 µM; in test [8], 18.6 µM; in [9], 57.5 µM; in test [10], 4.37 µM; in test [11], 5.37 µM; in test [12] it was 18.2 µM.
Take `CN1CCN(c2nc(-c3ccncc3)nc3sc4c(c23)CCCCCC4)CC1`: the GI50 is 10.7 µM in test [1]; 4.68 µM in test [2]; 12.6 µM in test [3]; 10.5 µM in [4]; 11.7 µM in [5]; 4.07 µM in [6]. Also, the GI50 was 13.5 µM in [7]; 12 µM in test [8]; 2.29 µM in test [9]; 8.13 µM in [10]; 5.37 µM in [11]; 14.5 µM in test [12].
In the case of `c1ccc(-c2nc(N3CCOCC3)c3c4c(sc3n2)CCCCCC4)nc1`, the GI50 in test [1] is 11 µM; in test [2], 2.69 µM; in test [3], 11 µM; in test [4], 5.01 µM; in test [5], 4.79 µM; in test [6], 8.32 µM. The GI50 is 4.27 µM in [7]; 5.89 µM in test [8]; 3.39 µM in test [9]; 3.55 µM in test [10]; 4.17 µM in test [11]; 7.94 µM in [12].
As to `NNc1nc(-c2ccccn2)nc2sc3c(c12)CCCCCC3`, the GI50 is 6.61 µM in [1]; 3.98 µM in test [2]; 14.8 µM in test [3]; 10.2 µM in test [4]; 5.13 µM in test [5]; 6.76 µM in test [6]. The GI50 in [7] is 6.46 µM; in test [8], 12 µM; in [9] it was 11 µM; in [10] it was 4.47 µM; in test [11], 5.5 µM; in test [12], 14.5 µM.
Take `O=c1[nH]c(-c2ccncc2)nc2sc3c(c12)CCCCCC3`: the GI50 in test [1], in [2], in [3], in test [4], in test [5] and in test [6] was above 100 µM throughout. In addition, the GI50 in test [7], in test [8], in test [9], in test [10], in [11] and in test [12] was above 100 µM in each case.
In the case of `O=c1[nH]c(-c2ccccn2)nc2sc3c(c12)CCCCCC3`, the GI50 in [1] was above 100 µM; in test [2] it was 4.07 µM; in test [3] it was 6.03 µM; in test [4], above 100 µM; in test [5] it was above 100 µM; in test [6] it was 7.41 µM. Moreover, the GI50 was 4.07 µM in test [7]; above 100 µM in [8]; 6.46 µM in [9]; 0.912 µM in [10]; 4.07 µM in [11]; above 100 µM in [12].
